What was measured:
[1] = target: T1, recombinant human AKR1C4 (Homo sapiens, UniProt P17516); experiment: Related enzyme screen; type: biochemical; conditions: preclinical screen
T1 sequence (P17516 1-323): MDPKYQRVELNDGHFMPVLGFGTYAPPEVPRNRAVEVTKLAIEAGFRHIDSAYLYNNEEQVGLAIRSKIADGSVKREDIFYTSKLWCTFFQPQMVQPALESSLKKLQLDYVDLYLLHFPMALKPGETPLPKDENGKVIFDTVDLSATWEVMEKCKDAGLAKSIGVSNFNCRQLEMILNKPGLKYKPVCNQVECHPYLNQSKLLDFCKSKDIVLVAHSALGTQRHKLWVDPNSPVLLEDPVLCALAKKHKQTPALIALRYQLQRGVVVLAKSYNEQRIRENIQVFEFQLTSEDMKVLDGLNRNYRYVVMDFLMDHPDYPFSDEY

[2] = test system: 134 human targets including G protein-coupled and nuclear receptors, ion channels, transporters, and enzymes; experiment: Specificity panel
[3] = target: T2, human AKR1D1 (Homo sapiens, UniProt P51857); experiment: AKR1D1 inhibition, cortisone as model substrate; type: biochemical
T2 sequence (P51857 1-326): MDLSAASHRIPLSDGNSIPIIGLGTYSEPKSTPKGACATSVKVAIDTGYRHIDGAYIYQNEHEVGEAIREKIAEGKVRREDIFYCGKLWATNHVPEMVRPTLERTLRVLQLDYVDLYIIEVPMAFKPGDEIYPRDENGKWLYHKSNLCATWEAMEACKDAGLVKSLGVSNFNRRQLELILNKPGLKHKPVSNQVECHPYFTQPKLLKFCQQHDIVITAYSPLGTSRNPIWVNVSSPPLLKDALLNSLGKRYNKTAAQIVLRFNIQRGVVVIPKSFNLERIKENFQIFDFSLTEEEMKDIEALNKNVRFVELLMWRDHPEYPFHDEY

[4] = test system: serum androsterone; experiment: AKRENDO1 pharmacodynamics; type: in vivo, human; conditions: completers
[5] = 60 mg BID; cited from earlier work
[6] = test system: adult premenopausal women with endometriosis-related pain symptoms; experiment: AKRENDO1 phase IIa trial, adverse events; type: in vivo, human
Procedure, shortened: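 Randomized, placebo-controlled phase IIa trial in women ≥18 years with surgically or imaging-confirmed endometriosis who met defined pain criteria. Oral dosing: 3 mg OD, 10 mg OD, 30 mg OD, 30 mg BID, 60 mg BID, or placebo for 12 weeks. Visits at days 10, 28, 56 and 84 (±4 d), plus follow-up 2 weeks after end of treatment. Incidence of AEs, SAEs and TEAEs recorded.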

[7] = AKRENDO1 population pharmacokinetic analysis; type: in vivo, human; conditions: 3 mg OD relative to all doses >3 mg; 95% confidence interval, 11–59; popPK model

CN(CCC(=O)O)C(=O)c1ccc2c(c1)CC[C@@H]1[C@@H]2CC[C@]2(C)C(c3cncc(F)c3)=CC[C@@H]12 [BAY1128688]
activity against related enzyme [1]: no relevant activity
interactions in specificity panel [2]: no relevant interactions
inhibition of human AKR1D1 activity ([3]; 100 µM, cortisone as model substrate, Bayer AG, data on file): 11%
activity against related enzyme ([3]; preclinical screen): no relevant activity
cyclicity of sex hormones [4]: No changes
serum concentrations of androsterone ([4]; from visit 4 onwards, 12 weeks): increased dose-dependently
total concentration in human plasma [5]: approximately 10 µM
unbound maximum steady-state concentration in human plasma [5]: < 0.1 µM
Any AE ([6]; 3 mg OD n = 11): 8 (72.7) Number (%)
Any SAE ([6]; 3 mg OD n = 11): 1 (9.1) Number (%)
Any TEAE ([6]; 3 mg OD n = 11): 5 (45.5) Number (%)
Any TESAE ([6]; 3 mg OD n = 11): 1 (9.1) Number (%)
Discontinuation due to TEAE ([6]; 3 mg OD n = 11): 0 Number (%)
Discontinuation due to TESAE ([6]; 3 mg OD n = 11): 0 Number (%)
Procedure-related TEAE ([6]; 3 mg OD n = 11): 0 Number (%)
SAE related to procedure ([6]; 3 mg OD n = 11): 0 Number (%)
Study-drug-related SAE ([6]; 3 mg OD n = 11): 0 Number (%)
Study-drug-related TEAE ([6]; 3 mg OD n = 11): 4 (36.4) Number (%)
participants with TEAEs ([6]; 10 mg OD): 32.3%
participants with study-drug-related TEAEs ([6]; 10 mg OD): 9.7%
Any AE ([6]; 10 mg OD n = 31): 16 (51.6) Number (%)
Any SAE ([6]; 10 mg OD n = 31): 0 Number (%)
Any TEAE ([6]; 10 mg OD n = 31): 10 (32.3) Number (%)
Any TESAE ([6]; 10 mg OD n = 31): 0 Number (%)
Discontinuation due to TEAE ([6]; 10 mg OD n = 31): 1 (3.2) Number (%)
Discontinuation due to TESAE ([6]; 10 mg OD n = 31): 0 Number (%)
Procedure-related TEAE ([6]; 10 mg OD n = 31): 0 Number (%)
SAE related to procedure ([6]; 10 mg OD n = 31): 0 Number (%)
Study-drug-related SAE ([6]; 10 mg OD n = 31): 0 Number (%)
Study-drug-related TEAE ([6]; 10 mg OD n = 31): 3 (9.7) Number (%)
Any AE ([6]; 30 mg BID n = 11): 7 (63.6) Number (%)
Any SAE ([6]; 30 mg BID n = 11): 0 Number (%)
Any TEAE ([6]; 30 mg BID n = 11): 6 (54.5) Number (%)
Any TESAE ([6]; 30 mg BID n = 11): 0 Number (%)
Discontinuation due to TEAE ([6]; 30 mg BID n = 11): 2 (18.2) Number (%)
Discontinuation due to TESAE ([6]; 30 mg BID n = 11): 0 Number (%)
Procedure-related TEAE ([6]; 30 mg BID n = 11): 0 Number (%)
SAE related to procedure ([6]; 30 mg BID n = 11): 0 Number (%)
Study-drug-related SAE ([6]; 30 mg BID n = 11): 0 Number (%)
Study-drug-related TEAE ([6]; 30 mg BID n = 11): 2 (18.2) Number (%)
participants with TEAEs ([6]; 30 mg OD): 90.0%
Any AE ([6]; 30 mg OD n = 10): 9 (90.0) Number (%)
Any SAE ([6]; 30 mg OD n = 10): 2 (20.0) Number (%)
Any TEAE ([6]; 30 mg OD n = 10): 9 (90.0) Number (%)
Any TESAE ([6]; 30 mg OD n = 10): 2 (20.0) Number (%)
Discontinuation due to TEAE ([6]; 30 mg OD n = 10): 0 Number (%)
Discontinuation due to TESAE ([6]; 30 mg OD n = 10): 0 Number (%)
Procedure-related TEAE ([6]; 30 mg OD n = 10): 0 Number (%)
SAE related to procedure ([6]; 30 mg OD n = 10): 0 Number (%)
Study-drug-related SAE ([6]; 30 mg OD n = 10): 1 (10.0) Number (%)
Study-drug-related TEAE ([6]; 30 mg OD n = 10): 4 (40.0) Number (%)
participants with study-drug-related TEAEs ([6]; 60 mg BID): 51.9%
Any AE ([6]; 60 mg BID n = 27): 23 (85.2) Number (%)
Any SAE ([6]; 60 mg BID n = 27): 1 (3.7) Number (%)
Any TEAE ([6]; 60 mg BID n = 27): 21 (77.8) Number (%)
Any TESAE ([6]; 60 mg BID n = 27): 1 (3.7) Number (%)
Discontinuation due to TEAE ([6]; 60 mg BID n = 27): 3 (11.1) Number (%)
Discontinuation due to TESAE ([6]; 60 mg BID n = 27): 0 Number (%)
Procedure-related TEAE ([6]; 60 mg BID n = 27): 2 (7.4) Number (%)
SAE related to procedure ([6]; 60 mg BID n = 27): 0 Number (%)
Study-drug-related SAE ([6]; 60 mg BID n = 27): 1 (3.7) Number (%)
Study-drug-related TEAE ([6]; 60 mg BID n = 27): 14 (51.9) Number (%)
increase in relative bioavailability [7]: 35%

— publication PMC10439066 (Drugs in R&D, 2023)
